In BindingDB's records for doi:10.1021/jm950797i (Medichem Research, 1996) one finds IC50 data, which are given here for 3 compounds.

pIC50: −log10 of the molar value.

In test [1] the target is T1, Gag-Pol polyprotein [489-587] (Human immunodeficiency virus 1, UniProt P04585).
T1 construct: 489-587
Put plainly: Inhibitory activity against DNA -dependent DNA polymerase (DDDP) of HIV-1 RT Nucleic Acid polymerase. The procedure, abridged:
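Dimeric (p66/p51) HIV-1 RT in the RT buffer, reacted 1 h at 37 °C. Template was activated calf thymus DNA (final 20 µg/mL), with dATP, dCTP and dGTP each at final 50 µM plus 5 µCi [3H]TTP. Acid-insoluble label was counted by scintillation. Prescreened at 200 µg/mL, then 10 half-log concentrations in duplicate; IC50 read from dose-response curves.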

The target in test [2] is T1, Gag-Pol polyprotein [489-587]. Put plainly: Inhibitory activity against RNA-dependent DNA polymerase (RDDP) of HIV-1 RT Nucleic Acid polymerase. The procedure, abridged: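 Purified dimeric (p66/p51) HIV-1 RT (0.08 µg) in pH 8.0 Tris-HCl with KCl, MgCl2, DTT, glutathione, EGTA and BSA. Template-primer was 41 µM poly(rA) with 9.5 µM oligo(dT), plus 20 µM TTP and [3H]TTP. Incubated 1 h at 37 °C, stopped at 80 °C, and counted on filters. Prescreened at 200 µg/mL; IC50 taken from 10 half-log doses in duplicate.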

The target is the same in test [3]. Put plainly: Inhibitory activity against TIBO-resistant HIV-1 RT Nucleic Acid polymerase.

By pIC50 is commonly meant the negative decadic logarithm of the IC50, by convention in mol/L. A high value points to a small IC50. As for `CCCc1cc(=O)oc2c3c(c4c(c12)OC(C)(C)C=C4)O[C@@H](C)[C@H](C)[C@@H]3O`, the values for the pIC50 in test [1] and in test [2] were 3.81 and 4.56, respectively.
As to `CCCc1cc(=O)oc2c3c(c4c(c12)OC(C)(C)C=C4)O[C@H](C)[C@@H](C)[C@@H]3O` [(10R,11S,12S)-12-Hydroxy-6,6,10,11-tetramethyl-4-propyl-11,12-dihydro-6H,10H-dipyrano[2,3-f;2',3'-h]chromen-2-one], the pIC50 was 6.42 in test [1] and 5.00 in test [3].
Consider `CCCc1cc(=O)oc2c3c(c4c(c12)OC(C)(C)C=C4)O[C@@H](C)C(C)[C@@H]3O` (stereo partly drawn) [(10S,12S)-12-Hydroxy-6,6,10,11-tetramethyl-4-propyl-11,12-dihydro-6H,10H-dipyrano[2,3-f;2',3'-h]chromen-2-one], for which the pIC50 in test [1] was 6.15; in test [2] it was 6.01; in test [3] it was 4.75.
